According to ChEMBL document CHEMBL5712901, “DOT1L inhibition blocks multiple myeloma cell proliferation by suppressing IRF4-MYC signaling” (2019):
The source made the active and inactive calls. The calls are words filed in the database; no cut-off is given here.

Tests used:
RPMI-8226 [1] = experiment: Antiproliferative activity against human RPMI-8226 cells treated 3 days at 1 uM; type: functional, cell-based; conditions: time 3.0 day
Procedure, shortened: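 Cell lines in 6-well plates, 2 × 10^4 to 8 × 10^5 cells/well, exposed to DOT1L inhibitor at 0.25-1 μM or DMSO, with medium and drug refreshed every 3 days. Viability read with Cell Counting Kit-8 on a microplate reader. Values normalized to untreated cells; mean of 3 replications ± SEM.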

RPMI-8226 [2] = experiment: Induction of apoptosis in human RPMI-8226 cells assessed as early apoptotic cells at 1 uM for 6 days by annexin-V based propidium iodide staining based flow cytometric analysis (reference value: 8.16%); type: functional; conditions: time 6 day
MM1.S [3] = experiment: Induction of apoptosis in human MM1.S cells assessed as late apoptotic cells at 1 uM for 6 days by annexin-V based propidium iodide staining based flow cytometric analysis (reference value: 13.4%); type: functional; conditions: time 6 day
RPMI-8226 [4] = experiment: Upregulation of IFN in human RPMI-8226 cells assessed as increase in ISG15 gene at 1 uM for 6 days by qRT-PCR analysis; type: functional, cell-based; conditions: time 6.0 day
MM1.S [5] = experiment: Upregulation of DOT1L in human MM1.S cells by qRT-PCR analysis; type: functional, cell-based
Procedure, shortened: (§1)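 Basal DOT1L transcript in untreated myeloma cell lines measured by qRT-PCR, normalized to ACTB; mean of 3 replicates with SEM.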

KMS-12-PE = experiment: Upregulation of DOT1L in human KMS-12-PE cells by qRT-PCR analysis; type: functional, cell-based; procedure, shortened: as §1
U-266 = experiment: Upregulation of DOT1L in human U-266 cells by qRT-PCR analysis; type: functional, cell-based; procedure, shortened: as §1
MM1.S [6] = experiment: Downregulation of H3K79me2 level in human MM1.S cells at 1 uM for 3 days by ChIP-qPCR analysis; type: functional, cell-based; conditions: time 3.0 day
Procedure, shortened: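 ChIP-qPCR for H3K79me2 at IRF4-MYC signaling genes after 1 μM inhibitor or DMSO for 3 days. Signal normalized to input DNA. An intergenic region 28 kb upstream of KLF2 served as negative control. Mean of 3 replications ± SEM.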

MM1.S [7] = experiment: Upregulation of IFN in human MM1.S cells assessed as increase in IFI44 gene at 1 uM for 6 days by qRT-PCR analysis; type: functional, cell-based; conditions: time 6.0 day
RPMI-8226 [8] = experiment: Upregulation of AGPAT9 gene in human RPMI-8226 cells at 1 uM for 6 days by; type: functional, cell-based; conditions: time 6.0 day
RPMI-8226 [9] = experiment: Upregulation of ALPK1 gene in human RPMI-8226 cells at 1 uM for 6 days by; type: functional, cell-based; conditions: time 6.0 day
RPMI-8226 [10] = experiment: Upregulation of APOL4 gene in human RPMI-8226 cells at 1 uM for 6 days by; type: functional, cell-based; conditions: time 6.0 day
RPMI-8226 [11] = experiment: Upregulation of CACNB3 gene in human RPMI-8226 cells at 1 uM for 6 days by; type: functional, cell-based; conditions: time 6.0 day
RPMI-8226 [12] = experiment: Upregulation of CCDC96 gene in human RPMI-8226 cells at 1 uM for 6 days by; type: functional, cell-based; conditions: time 6.0 day
RPMI-8226 [13] = experiment: Upregulation of CCR2 gene in human RPMI-8226 cells at 1 uM for 6 days by; type: functional, cell-based; conditions: time 6.0 day
RPMI-8226 [14] = experiment: Upregulation of FBXO2 gene in human RPMI-8226 cells at 1 uM for 6 days by; type: functional, cell-based; conditions: time 6.0 day
Procedure, shortened: (§2)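 Human myeloma lines RPMI-8226 and MM.1S exposed to 1 μM DOT1L inhibitor, or DMSO, for 6 days. Whole-genome expression profiled on gene expression microarray.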

RPMI-8226 [15] = experiment: Upregulation of GNAI1 gene in human RPMI-8226 cells at 1 uM for 6 days by; type: functional, cell-based; conditions: time 6.0 day; procedure, shortened: as §2
RPMI-8226 [16] = experiment: Upregulation of HOXB6 gene in human RPMI-8226 cells at 1 uM for 6 days by; type: functional, cell-based; conditions: time 6.0 day
RPMI-8226 [17] = experiment: Upregulation of IL13RA1 gene in human RPMI-8226 cells at 1 uM for 6 days by; type: functional, cell-based; conditions: time 6.0 day
RPMI-8226 [18] = experiment: Upregulation of LAMB3 gene in human RPMI-8226 cells at 1 uM for 6 days by; type: functional, cell-based; conditions: time 6.0 day
RPMI-8226 [19] = experiment: Upregulation of LY86 gene in human RPMI-8226 cells at 1 uM for 6 days by; type: functional, cell-based; conditions: time 6.0 day
RPMI-8226 [20] = experiment: Upregulation of MME gene in human RPMI-8226 cells at 1 uM for 6 days by; type: functional, cell-based; conditions: time 6.0 day
RPMI-8226 [21] = experiment: Upregulation of MMP9 gene in human RPMI-8226 cells at 1 uM for 6 days by; type: functional, cell-based; conditions: time 6.0 day
RPMI-8226 [22] = experiment: Upregulation of MS4A4A gene in human RPMI-8226 cells at 1 uM for 6 days by; type: functional, cell-based; conditions: time 6.0 day
RPMI-8226 [23] = experiment: Upregulation of PPP1R1C gene in human RPMI-8226 cells at 1 uM for 6 days by; type: functional, cell-based; conditions: time 6.0 day
RPMI-8226 [24] = experiment: Upregulation of PYCARD gene in human RPMI-8226 cells at 1 uM for 6 days by; type: functional, cell-based; conditions: time 6.0 day
RPMI-8226 [25] = experiment: Upregulation of RORC gene in human RPMI-8226 cells at 1 uM for 6 days by; type: functional, cell-based; conditions: time 6.0 day
RPMI-8226 [26] = experiment: Upregulation of S100A10 gene in human RPMI-8226 cells at 1 uM for 6 days by; type: functional, cell-based; conditions: time 6.0 day
RPMI-8226 [27] = experiment: Upregulation of SAP30L gene in human RPMI-8226 cells at 1 uM for 6 days by; type: functional, cell-based; conditions: time 6.0 day
RPMI-8226 [28] = experiment: Upregulation of SORL1 gene in human RPMI-8226 cells at 1 uM for 6 days by; type: functional, cell-based; conditions: time 6.0 day
RPMI-8226 [29] = experiment: Upregulation of ZNF75D gene in human RPMI-8226 cells at 1 uM for 6 days by; type: functional, cell-based; conditions: time 6.0 day
MM1.S [30] = experiment: Upregulation of APOL4 gene in human MM1.S cells at 1 uM for 6 days by; type: functional, cell-based; conditions: time 6.0 day
MM1.S [31] = experiment: Upregulation of CCDC96 gene in human MM1.S cells at 1 uM for 6 days by; type: functional, cell-based; conditions: time 6.0 day
MM1.S [32] = experiment: Upregulation of CXCL10 gene in human MM1.S cells at 1 uM for 6 days by; type: functional, cell-based; conditions: time 6.0 day; procedure, shortened: as §2
MM1.S [33] = experiment: Upregulation of CXCL9 gene in human MM1.S cells at 1 uM for 6 days by; type: functional, cell-based; conditions: time 6.0 day; procedure, shortened: as §2
MM1.S [34] = experiment: Upregulation of DDIT4L gene in human MM1.S cells at 1 uM for 6 days by; type: functional, cell-based; conditions: time 6.0 day; procedure, shortened: as §2
MM1.S [35] = experiment: Upregulation of FCGR2B gene in human MM1.S cells at 1 uM for 6 days by; type: functional, cell-based; conditions: time 6.0 day; procedure, shortened: as §2
MM1.S [36] = experiment: Upregulation of FNBP1L gene in human MM1.S cells at 1 uM for 6 days by; type: functional, cell-based; conditions: time 6.0 day; procedure, shortened: as §2
MM1.S [37] = experiment: Upregulation of FZD1 gene in human MM1.S cells at 1 uM for 6 days by; type: functional, cell-based; conditions: time 6.0 day; procedure, shortened: as §2
MM1.S [38] = experiment: Upregulation of ID2 gene in human MM1.S cells at 1 uM for 6 days by; type: functional, cell-based; conditions: time 6.0 day
MM1.S [39] = experiment: Upregulation of MILR1 gene in human MM1.S cells at 1 uM for 6 days by; type: functional, cell-based; conditions: time 6.0 day
MM1.S [40] = experiment: Upregulation of PYCARD gene in human MM1.S cells at 1 uM for 6 days by; type: functional, cell-based; conditions: time 6.0 day
MM1.S [41] = experiment: Upregulation of S100A10 gene in human MM1.S cells at 1 uM for 6 days by; type: functional, cell-based; conditions: time 6.0 day
MM1.S [42] = experiment: Upregulation of SLC9A9 gene in human MM1.S cells at 1 uM for 6 days by; type: functional, cell-based; conditions: time 6.0 day
MM1.S [43] = experiment: Upregulation of TTC39C gene in human MM1.S cells at 1 uM for 6 days by; type: functional, cell-based; conditions: time 6.0 day
MM1.S [44] = experiment: Upregulation of ZG16B gene in human MM1.S cells at 1 uM for 6 days by; type: functional, cell-based; conditions: time 6.0 day

CC(C)N(C[C@H]1O[C@@H](n2cnc3c(N)ncnc32)[C@H](O)[C@@H]1O)[C@H]1C[C@@H](CCc2nc3cc(C(C)(C)C)ccc3[nH]2)C1 [PINOMETOSTAT]
Activity (RPMI-8226 [1]): Active | Activity (RPMI-8226 [2]): 15% | Activity (MM1.S [3]): 27.8% | Activity (RPMI-8226 [4]): Active

CC(C)N(CCCNC(=O)Nc1ccc(C(C)(C)C)cc1)C[C@H]1O[C@@H](n2cc(Br)c3c(N)ncnc32)[C@H](O)[C@@H]1O
Activity (MM1.S [5]): Active | Activity (KMS-12-PE): Active | Activity (U-266): Active | Activity (MM1.S [6]): Active | Activity (MM1.S [7]): Active | Activity (RPMI-8226 [8]): Active | Activity (RPMI-8226 [9]): Active | Activity (RPMI-8226 [10]): Active | Activity (RPMI-8226 [11]): Active | Activity (RPMI-8226 [12]): Active | Activity (RPMI-8226 [13]): Active | Activity (RPMI-8226 [14]): Active | Activity (RPMI-8226 [15]): Active | Activity (RPMI-8226 [16]): Active | Activity (RPMI-8226 [17]): Active | Activity (RPMI-8226 [18]): Active | Activity (RPMI-8226 [19]): Active | Activity (RPMI-8226 [20]): Active | Activity (RPMI-8226 [21]): Active | Activity (RPMI-8226 [22]): Active | Activity (RPMI-8226 [23]): Active | Activity (RPMI-8226 [24]): Active | Activity (RPMI-8226 [25]): Active | Activity (RPMI-8226 [26]): Active | Activity (RPMI-8226 [27]): Active | Activity (RPMI-8226 [28]): Active | Activity (RPMI-8226 [29]): Active | Activity (MM1.S [30]): Active | Activity (MM1.S [31]): Active | Activity (MM1.S [32]): Active | Activity (MM1.S [33]): Active | Activity (MM1.S [34]): Active | Activity (MM1.S [35]): Active | Activity (MM1.S [36]): Active | Activity (MM1.S [37]): Active | Activity (MM1.S [38]): Active | Activity (MM1.S [39]): Active | Activity (MM1.S [40]): Active | Activity (MM1.S [41]): Active | Activity (MM1.S [42]): Active | Activity (MM1.S [43]): Active | Activity (MM1.S [44]): Active
